# Calls of active or inactive are those of the source. The rule behind the calls is not given here.
# Columns and labels:
# U2932 [1] = test: Potentiation of CPA-induced antitumor activity against human U2932 cells xenografted in SCID mouse assessed as reduction in tumor burden AUC at 5 to 7.5 mg/kg, ip for 5 days cotreated with 10 mg/kg NSC-59276 measured on day 9 to 15 post first treatment; assay type: functional, organism-based
# Outline: (§1)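 U2932 DLBCL cells (10 × 10^6 in 100 μL sterile saline, viability >91%) injected subcutaneously into left flank of SCID mice (6−8 weeks, immunoglobulin ≤20 μg/mL). Mice pair-matched by tumor volume. Drugs given ip daily for 5 days, CPA 30 mg/kg; controls received all diluents. Tumor volume = a2 × b/2 (a smallest, b largest diameter); n = 5−8; Grubbs' test for outliers.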
# Homo sapiens [2] = organism: Homo sapiens; test: Binding affinity to c-myc G-quadruplex DNA in BCL2 translocation-positive human SUDHL4 cells assessed as downregulation of MYC mRNA levels up to 3 uM after 24 hrs by qPCR method relative to control
# Outline: (§2)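 DLBCL lines grown in RPMI with 10% FBS (SUDHL4 15% FBS) and penicillin/streptomycin. Cells exposed for 24 h to rising concentrations up to 3 μM; DMSO as vehicle control. Total RNA isolated, target mRNA measured by TaqMan real-time qPCR, normalized to TBP and expressed relative to untreated cells; triplicate experiments, two-tailed t test.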
# U2932 [3] = test: Potentiation of CPA-induced antitumor activity against human U2932 cells xenografted in SCID mouse assessed as tumor growth inhibition at 7.5 mg/kg, ip for 5 days cotreated with 10 mg/kg NSC-59276 measured on day 9 post first treatment (reference value: 50%); assay type: functional; outline: as §1
# Mus musculus [4] = test: Effect on BCL2 mRNA level in SCID mouse xenografted with human U2932 cells at 2.5 to 5 mg/kg, ip administered for 5 consecutive days cotreated with CPA by qPCR method; assay type: functional, organism-based
# Outline: (§3)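 Tumors from U2932 xenograft SCID mice given ip treatment daily for 5 days were harvested. Total RNA was taken from the same tumor preparations used for protein lysates, and MYC or BCL2 mRNA was quantified by TaqMan qPCR normalized to TBP. Comparisons were made with diluent-treated mice or CPA-only mice.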
# Mus musculus [5] = test: Toxicity in scid mouse xenografted with human U2932 cells assessed as change in body weight at 10 mg/kg, ip administered for 5 consecutive days cotreated with NSC-59276 and CPA; assay type: organism-based; conditions: in vivo
# Outline: (§4)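 SCID mice (6−8 weeks, female or male, serum immunoglobulin ≤20 μg/mL by ELISA) implanted subcutaneously in left flank with 10 × 10^6 U2932 cells in 100 μL saline; pair-matched by tumor volume; dosed ip daily for 5 days; controls received all compound diluents; tumor volume a2 × b/2; outliers by Grubbs' test; two-tailed t test with Šidák–Bonferroni correction.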
# Mus musculus [6] = test: Reduction in Bcl2 mRNA level in tumor of SCID mouse xenografted with human U2932 cells at 5 to 7.5 mg/kg, ip administered for 5 consecutive days cotreated with CPA and NSC-59276 by qPCR method; assay type: functional, organism-based; outline: as §3
# U2932 [7] = test: Potentiation of CPA-induced antitumor activity against human U2932 cells xenografted in SCID mouse assessed as reduction in tumor burden at 2.5 mg/kg, ip administered for 5 consecutive days measured up to 10 days post first treatement; assay type: functional, organism-based
# Outline: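 SCID mice bearing subcutaneous left-flank U2932 xenografts (10 × 10^6 cells in saline), pair-matched by tumor volume. Test agent given ip daily for 5 days with 50 mg/kg CPA; diluent-treated and CPA-alone controls. Tumor volume estimated as a2 × b/2 from smallest and largest diameters. Grubbs' test for outliers; two-tailed Student's t test.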
# Mus musculus [8] = test: Toxicity in scid mouse xenografted with human U2932 cells assessed as change in body weight at 5 mg/kg, ip administered for 5 consecutive days cotreated with NSC-59276 and CPA; assay type: organism-based; conditions: in vivo; outline: as §4
# Homo sapiens [9] = organism: Homo sapiens; test: Binding affinity to c-myc G-quadruplex DNA in MYC translocation-positive and BCL2 amplification-positive human U2932 cells assessed as downregulation of MYC mRNA levels up to 3 uM after 24 hrs by qPCR method relative to control; outline: as §2
# Homo sapiens [10] = organism: Homo sapiens; test: Stabilization of c-myc G-quadruplex DNA in BCL2 and MYC translocation-positive human VAL cells assessed as potentiation of CPA-induced apoptosis by measuring increase in caspase-3 activity at 3 uM after 24 hrs in presence of NSC-59276 by AFC based fluorescence assay (reference value: 30%)
# U2932 [11] = test: Antitumor activity against human U2932 cells xenografted in SCID mouse assessed as reduction in tumor burden at 5 to 7.5 mg/kg, ip for 5 days cotreated with 10 mg/kg NSC-59276 measured on day 9 to 15 post first treatment; assay type: functional, organism-based; outline: as §1
# Mus musculus [12] = test: Reduction in Myc mRNA level in SCID mouse xenografted with human U2932 cells at 10 mg/kg, ip administered for 5 consecutive days cotreated with CPA and NSC-59276 by qPCR method; assay type: functional, organism-based; outline: as §3
# Homo sapiens [13] = organism: Homo sapiens; test: Binding affinity to c-myc G-quadruplex DNA in BCL2 translocation-positive human SUDHL4 cells assessed as downregulation of MYC mRNA levels after 24 hrs by qPCR method; outline: as §2
# Homo sapiens [14] = organism: Homo sapiens; test: Binding affinity to c-myc G-quadruplex DNA in BCL2 and MYC translocation-positive human VAL cells assessed as downregulation of MYC mRNA levels at 3 uM after 24 hrs by qPCR method; outline: as §2
# U2932 [15] = test: Potentiation of CPA-induced antitumor activity against human U2932 cells xenografted in SCID mouse assessed as tumor growth inhibition at 7.5 mg/kg, ip for 5 days cotreated with 10 mg/kg NSC-59276 measured on day 15 post first treatment (reference value: 44%); assay type: functional; outline: as §1
# Homo sapiens [16] = organism: Homo sapiens; test: Binding affinity to BLC2 i-motif promoter DNA in MYC translocation-positive and BCL2 amplification-positive human U2932 cells assessed as downregulation of BLC2 mRNA levels up to 3 uM after 24 hrs by qPCR method; outline: as §2
# Homo sapiens [17] = organism: Homo sapiens; test: Binding affinity to c-myc G-quadruplex DNA in BCL2 translocation-positive human SUDHL4 cells assessed as downregulation of MYC mRNA levels at 0.25 to 3 uM after 6 hrs by qPCR method
# Homo sapiens [18] = organism: Homo sapiens; test: Binding affinity to c-myc G-quadruplex DNA in MYC translocation-positive and BCL2 amplification-positive human U2932 cells assessed as downregulation of MYC mRNA levels at 0.25 to 3 uM after 6 hrs by qPCR method
# Mus musculus [19] = test: Reduction in Myc mRNA level in SCID mouse xenografted with human U2932 cells at 2.5 to 5 mg/kg, ip administered for 5 consecutive days cotreated with CPA by qPCR method; assay type: functional, organism-based; outline: as §3
structure (smiles),measurement,setting,value
Cc1c2ccncc2c(C)c2c1[nH]c1ccc(OCCN(C)C)cc12.Cl.Cl,Activity,U2932 [1],Active
same,Activity,Homo sapiens [2],< 90%
same,TGI,U2932 [3],50%
same,Activity,Mus musculus [4],inactive
same,Activity,Mus musculus [5],Toxic
same,Activity,Mus musculus [6],Active
same,Activity,U2932 [7],Active
same,Activity,Mus musculus [8],Non-Toxic
same,Activity,Homo sapiens [9],< 90%
same,Activity,Homo sapiens [10],100%
same,Activity,U2932 [11],inactive
same,Activity,Mus musculus [12],Active
same,Activity,Homo sapiens [13],Dose-dependent effect
same,Activity,Homo sapiens [14],Active
same,TGI,U2932 [15],37%
same,Activity,Homo sapiens [16],inactive
same,Activity,Homo sapiens [17],Active
same,Activity,Homo sapiens [18],Active
same,Activity,Mus musculus [19],Active
